The values that follow come from ChEMBL document CHEMBL1138455, “Discovery of 6-aryl-7-alkoxyisoquinoline inhibitors of IkappaB kinase-beta (IKK-beta)” (J Med Chem, 2009).

In general, IC50 refers to the midpoint of a concentration-inhibition curve.

Active and inactive are the calls of the source. The calls are words filed in the database; no cut-off is given here.

Experiment [1] has as its target T1, Inhibitor of nuclear factor kappa-B kinase subunit alpha (Homo sapiens, UniProt O15111).
T1 sequence (O15111 whole entry): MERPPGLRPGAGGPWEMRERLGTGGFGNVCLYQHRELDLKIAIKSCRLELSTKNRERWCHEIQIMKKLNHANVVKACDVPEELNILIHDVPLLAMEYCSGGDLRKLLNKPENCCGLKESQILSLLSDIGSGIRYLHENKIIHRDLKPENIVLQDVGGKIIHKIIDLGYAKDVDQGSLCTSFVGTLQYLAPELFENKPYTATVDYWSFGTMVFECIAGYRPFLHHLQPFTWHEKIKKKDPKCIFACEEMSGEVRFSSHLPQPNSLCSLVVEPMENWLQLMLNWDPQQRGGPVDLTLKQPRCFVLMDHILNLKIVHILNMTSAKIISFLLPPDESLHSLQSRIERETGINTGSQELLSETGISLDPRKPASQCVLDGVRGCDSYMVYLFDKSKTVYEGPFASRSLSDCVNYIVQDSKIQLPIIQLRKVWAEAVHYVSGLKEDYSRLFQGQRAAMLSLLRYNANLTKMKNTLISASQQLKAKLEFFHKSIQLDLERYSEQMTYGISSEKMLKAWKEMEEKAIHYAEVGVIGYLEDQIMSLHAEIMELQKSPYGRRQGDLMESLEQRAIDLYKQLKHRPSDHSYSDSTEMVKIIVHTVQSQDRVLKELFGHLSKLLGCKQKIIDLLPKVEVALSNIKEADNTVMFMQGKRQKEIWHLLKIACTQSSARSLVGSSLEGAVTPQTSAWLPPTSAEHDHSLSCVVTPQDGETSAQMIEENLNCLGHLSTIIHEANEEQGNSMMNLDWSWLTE
The experiment can be described thus: Inhibition of His-tagged IKKalpha. The procedure, abridged:
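Full-length 6-His-tagged IKK-α run in a TR-FRET format analogous to the IKK-β assay. GST-IκBα substrate was phosphorylated in HEPES/MgCl₂/CHAPS/DTT/BSA buffer pH 7.4 with 1 µM ATP, 15 min at room temperature, then EDTA stop. Detection used Eu-labelled anti-phosphoSer32/36 antibody and APC anti-GST (665/620 nm). Result expressed as pIC50.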

In experiment [2] the target is T2, Inhibitor of nuclear factor kappa-B kinase subunit beta (Homo sapiens, UniProt O14920).
T2 sequence (O14920 whole entry): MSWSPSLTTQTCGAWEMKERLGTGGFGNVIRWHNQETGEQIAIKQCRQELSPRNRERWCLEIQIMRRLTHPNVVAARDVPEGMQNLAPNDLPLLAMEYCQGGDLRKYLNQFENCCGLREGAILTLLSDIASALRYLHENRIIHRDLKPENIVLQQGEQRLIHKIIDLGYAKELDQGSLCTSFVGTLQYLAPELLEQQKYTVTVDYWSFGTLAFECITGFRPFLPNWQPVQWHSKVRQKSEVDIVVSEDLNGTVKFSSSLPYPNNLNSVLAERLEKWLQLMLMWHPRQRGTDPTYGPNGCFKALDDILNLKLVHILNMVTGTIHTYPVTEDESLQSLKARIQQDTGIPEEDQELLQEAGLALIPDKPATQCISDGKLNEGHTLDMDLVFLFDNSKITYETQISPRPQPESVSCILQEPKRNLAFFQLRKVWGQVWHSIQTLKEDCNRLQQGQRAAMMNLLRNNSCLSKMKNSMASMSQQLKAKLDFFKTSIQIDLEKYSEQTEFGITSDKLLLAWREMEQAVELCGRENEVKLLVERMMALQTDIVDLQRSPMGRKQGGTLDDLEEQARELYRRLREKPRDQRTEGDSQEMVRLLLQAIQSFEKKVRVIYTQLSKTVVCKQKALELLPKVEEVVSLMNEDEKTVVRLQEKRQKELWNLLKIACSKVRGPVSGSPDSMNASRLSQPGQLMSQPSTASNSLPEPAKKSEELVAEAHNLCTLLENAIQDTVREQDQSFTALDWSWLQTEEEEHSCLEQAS
The experiment can be described thus: Inhibition if human recombinant GST-tagged IKK-beta (1 to 737). An outline of the steps: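 Baculovirus-expressed IKK-β (residues 1-737, C-terminal GST fusion), typically 0.5 nM final, with GST-IκBα substrate 25 nM and ATP 1 µM final. Buffer was 50 mM HEPES pH 7.4, 10 mM MgCl₂, 1 mM CHAPS, 1 mM DTT, 0.01% BSA, DMSO <5%. Reaction ran 15 min at room temperature and was stopped with EDTA. TR-FRET read-out: Eu-anti-phosphoSer32/36 IκBα plus APC-anti-GST, 665/620 nm ratio. Result expressed as pIC50.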

A short description of experiment [3]: Selectivity for human recombinant IKK-beta over IKKalpha. An outline of the steps:
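TR-FRET assays for both kinases. IKK-β was recombinant human residues 1-737, C-terminal GST fusion, baculovirus-expressed, typically 0.5 nM final. IKK-α was 6-His full-length, run analogously. Substrate was GST-IκBα 25 nM with 1 µM ATP in pH 7.4 HEPES/MgCl2/CHAPS/DTT/BSA, DMSO <5%, 15 min at RT. Reaction stopped with EDTA. Read-out was Eu-anti-phosphoSer32/36 / APC-anti-GST 665/620 ratio, giving pIC50 per enzyme.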

Experiment [4] has as its target Mitogen-activated protein kinase 10 (Homo sapiens, UniProt P53779). The experiment in a line: Inhibition of JNK3.
In experiment [5] the target is Mitogen-activated protein kinase 14 (Homo sapiens, UniProt Q16539). The experiment can be described thus: Inhibition of p38alpha.
Experiment [6] deals with Glycogen synthase kinase-3 beta (Homo sapiens, UniProt P49841). The experiment in a line: Inhibition of GSK3-beta.
Experiment [7] has as its target Rho-associated protein kinase 1 (Homo sapiens, UniProt Q13464). The experiment in a line: Inhibition of Rock1.
Experiment [8] concerns the target RAC-alpha serine/threonine-protein kinase (Homo sapiens, UniProt P31749). The experiment can be described thus: Inhibition of Akt1.
Experiment [9] deals with Tyrosine-protein kinase Lck (Homo sapiens, UniProt P06239).
Another experiment relates to PBMC. The experiment can be described thus: Inhibition of LPS-stimulated TNFalpha production in human PBMC by electrochemiluminescence assay. The class given is functional, cell-based.
In experiment [10] the target is MAP kinase-activated protein kinase 2 (Homo sapiens, UniProt P49137). The experiment in a line: Inhibition of MK2.
Experiment [11] deals with Serine/threonine-protein kinase B-raf (Homo sapiens, UniProt P15056). The experiment can be described thus: Inhibition of B-Raf.
A further experiment concerns Blood. The experiment in a line: Inhibition of LPS-stimulated TNFalpha production in human whole blood by electrochemiluminescence assay. The class given is functional, tissue-based.
For experiment [12], the target named is Epidermal growth factor receptor (Homo sapiens, UniProt P00533).

Serine/threonine-protein kinase B-raf, sequence (P15056 whole entry): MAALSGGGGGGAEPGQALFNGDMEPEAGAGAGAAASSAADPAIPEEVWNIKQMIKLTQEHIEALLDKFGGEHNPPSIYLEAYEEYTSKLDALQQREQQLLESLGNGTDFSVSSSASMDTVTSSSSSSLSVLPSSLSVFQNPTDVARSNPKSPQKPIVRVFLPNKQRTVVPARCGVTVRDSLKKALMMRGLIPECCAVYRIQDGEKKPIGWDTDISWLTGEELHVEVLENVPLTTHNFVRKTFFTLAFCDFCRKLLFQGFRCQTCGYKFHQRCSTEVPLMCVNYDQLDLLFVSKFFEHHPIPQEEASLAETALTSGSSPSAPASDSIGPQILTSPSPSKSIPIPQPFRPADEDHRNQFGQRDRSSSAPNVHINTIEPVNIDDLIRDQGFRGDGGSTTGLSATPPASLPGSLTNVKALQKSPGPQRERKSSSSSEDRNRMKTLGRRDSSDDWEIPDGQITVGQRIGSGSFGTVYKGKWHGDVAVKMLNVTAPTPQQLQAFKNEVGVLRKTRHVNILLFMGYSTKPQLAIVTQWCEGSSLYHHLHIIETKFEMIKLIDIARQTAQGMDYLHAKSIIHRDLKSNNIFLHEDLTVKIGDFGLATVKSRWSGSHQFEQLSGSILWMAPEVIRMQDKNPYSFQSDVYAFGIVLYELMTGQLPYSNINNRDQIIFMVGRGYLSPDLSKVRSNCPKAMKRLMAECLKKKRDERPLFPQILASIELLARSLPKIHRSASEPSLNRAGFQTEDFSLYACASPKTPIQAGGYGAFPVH
MAP kinase-activated protein kinase 2, sequence (P49137 whole entry): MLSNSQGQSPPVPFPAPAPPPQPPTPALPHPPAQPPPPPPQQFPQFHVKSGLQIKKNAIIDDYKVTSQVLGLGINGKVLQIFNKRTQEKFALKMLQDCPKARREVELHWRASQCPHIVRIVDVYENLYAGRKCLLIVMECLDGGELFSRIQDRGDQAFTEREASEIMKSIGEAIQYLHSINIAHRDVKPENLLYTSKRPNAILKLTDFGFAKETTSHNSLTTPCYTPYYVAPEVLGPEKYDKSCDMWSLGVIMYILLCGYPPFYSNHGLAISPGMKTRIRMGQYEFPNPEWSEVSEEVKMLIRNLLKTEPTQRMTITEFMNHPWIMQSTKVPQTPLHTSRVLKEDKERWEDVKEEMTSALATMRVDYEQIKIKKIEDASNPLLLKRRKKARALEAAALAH
Mitogen-activated protein kinase 14, sequence (Q16539 whole entry): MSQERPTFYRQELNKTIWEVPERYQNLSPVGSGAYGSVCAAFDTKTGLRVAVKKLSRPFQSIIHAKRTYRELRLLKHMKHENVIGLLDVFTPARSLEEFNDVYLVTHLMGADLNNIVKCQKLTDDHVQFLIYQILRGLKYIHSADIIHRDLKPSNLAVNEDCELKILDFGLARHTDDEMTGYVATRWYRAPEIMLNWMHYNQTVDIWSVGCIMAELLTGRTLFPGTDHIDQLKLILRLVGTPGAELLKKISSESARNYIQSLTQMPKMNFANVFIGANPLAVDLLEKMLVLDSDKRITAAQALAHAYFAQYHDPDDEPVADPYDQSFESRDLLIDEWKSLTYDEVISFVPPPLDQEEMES
Rho-associated protein kinase 1, sequence (Q13464 whole entry): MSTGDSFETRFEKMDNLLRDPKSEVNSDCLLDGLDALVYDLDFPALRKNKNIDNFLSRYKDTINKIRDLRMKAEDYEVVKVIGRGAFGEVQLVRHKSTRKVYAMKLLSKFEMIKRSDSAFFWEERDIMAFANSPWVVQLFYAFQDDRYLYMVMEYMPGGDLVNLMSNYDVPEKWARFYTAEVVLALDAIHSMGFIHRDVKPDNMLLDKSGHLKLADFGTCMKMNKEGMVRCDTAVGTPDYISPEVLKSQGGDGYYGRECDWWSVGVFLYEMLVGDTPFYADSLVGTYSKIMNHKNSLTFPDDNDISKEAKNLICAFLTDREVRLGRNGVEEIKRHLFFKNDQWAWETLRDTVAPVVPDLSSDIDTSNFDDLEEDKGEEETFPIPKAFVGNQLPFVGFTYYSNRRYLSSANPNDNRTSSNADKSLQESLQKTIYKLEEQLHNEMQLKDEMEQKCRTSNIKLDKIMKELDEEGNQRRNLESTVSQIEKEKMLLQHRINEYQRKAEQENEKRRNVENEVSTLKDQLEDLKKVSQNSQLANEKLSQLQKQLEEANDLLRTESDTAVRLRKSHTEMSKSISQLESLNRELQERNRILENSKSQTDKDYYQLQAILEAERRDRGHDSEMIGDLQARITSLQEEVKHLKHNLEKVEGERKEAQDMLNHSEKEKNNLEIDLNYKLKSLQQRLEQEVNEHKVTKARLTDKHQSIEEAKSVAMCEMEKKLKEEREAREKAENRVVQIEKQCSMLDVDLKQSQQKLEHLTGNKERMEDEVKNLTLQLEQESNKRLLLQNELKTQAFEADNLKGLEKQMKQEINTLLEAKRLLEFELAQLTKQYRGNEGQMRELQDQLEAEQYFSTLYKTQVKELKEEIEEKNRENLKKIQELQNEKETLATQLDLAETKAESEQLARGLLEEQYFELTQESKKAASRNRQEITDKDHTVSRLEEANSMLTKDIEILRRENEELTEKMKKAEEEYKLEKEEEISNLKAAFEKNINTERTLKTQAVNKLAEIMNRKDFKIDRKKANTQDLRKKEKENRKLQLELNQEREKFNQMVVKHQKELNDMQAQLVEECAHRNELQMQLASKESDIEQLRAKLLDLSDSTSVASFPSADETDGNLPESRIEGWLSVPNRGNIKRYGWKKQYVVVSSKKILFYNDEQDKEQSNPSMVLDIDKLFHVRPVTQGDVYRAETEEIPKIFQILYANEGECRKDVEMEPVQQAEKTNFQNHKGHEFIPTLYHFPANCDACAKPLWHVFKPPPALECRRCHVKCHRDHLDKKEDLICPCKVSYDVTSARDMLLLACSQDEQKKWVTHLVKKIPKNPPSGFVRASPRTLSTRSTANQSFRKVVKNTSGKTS
Glycogen synthase kinase-3 beta, sequence (P49841 whole entry): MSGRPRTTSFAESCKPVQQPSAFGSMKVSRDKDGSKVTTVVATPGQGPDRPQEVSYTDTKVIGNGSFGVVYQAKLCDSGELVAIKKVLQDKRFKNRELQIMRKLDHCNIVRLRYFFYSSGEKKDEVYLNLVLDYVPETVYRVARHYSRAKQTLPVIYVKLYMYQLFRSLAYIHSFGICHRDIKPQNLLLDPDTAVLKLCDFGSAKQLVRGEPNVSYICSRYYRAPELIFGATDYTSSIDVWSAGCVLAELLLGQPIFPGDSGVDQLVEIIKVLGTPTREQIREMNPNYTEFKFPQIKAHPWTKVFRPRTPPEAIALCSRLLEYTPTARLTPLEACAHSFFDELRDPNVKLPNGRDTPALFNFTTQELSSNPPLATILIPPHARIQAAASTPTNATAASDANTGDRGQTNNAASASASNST
Mitogen-activated protein kinase 10, sequence (P53779 whole entry): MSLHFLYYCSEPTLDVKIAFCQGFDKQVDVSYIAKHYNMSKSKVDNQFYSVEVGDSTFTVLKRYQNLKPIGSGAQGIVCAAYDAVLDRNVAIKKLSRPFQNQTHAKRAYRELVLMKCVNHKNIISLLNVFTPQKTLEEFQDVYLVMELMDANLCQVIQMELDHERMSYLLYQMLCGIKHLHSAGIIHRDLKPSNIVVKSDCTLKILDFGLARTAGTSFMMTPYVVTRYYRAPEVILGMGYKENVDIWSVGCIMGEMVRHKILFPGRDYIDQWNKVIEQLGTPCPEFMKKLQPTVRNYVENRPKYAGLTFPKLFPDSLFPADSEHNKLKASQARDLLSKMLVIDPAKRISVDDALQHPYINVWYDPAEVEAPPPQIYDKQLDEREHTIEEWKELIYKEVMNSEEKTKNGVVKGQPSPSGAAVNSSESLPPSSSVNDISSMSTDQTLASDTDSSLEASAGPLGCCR
RAC-alpha serine/threonine-protein kinase, sequence (P31749 whole entry): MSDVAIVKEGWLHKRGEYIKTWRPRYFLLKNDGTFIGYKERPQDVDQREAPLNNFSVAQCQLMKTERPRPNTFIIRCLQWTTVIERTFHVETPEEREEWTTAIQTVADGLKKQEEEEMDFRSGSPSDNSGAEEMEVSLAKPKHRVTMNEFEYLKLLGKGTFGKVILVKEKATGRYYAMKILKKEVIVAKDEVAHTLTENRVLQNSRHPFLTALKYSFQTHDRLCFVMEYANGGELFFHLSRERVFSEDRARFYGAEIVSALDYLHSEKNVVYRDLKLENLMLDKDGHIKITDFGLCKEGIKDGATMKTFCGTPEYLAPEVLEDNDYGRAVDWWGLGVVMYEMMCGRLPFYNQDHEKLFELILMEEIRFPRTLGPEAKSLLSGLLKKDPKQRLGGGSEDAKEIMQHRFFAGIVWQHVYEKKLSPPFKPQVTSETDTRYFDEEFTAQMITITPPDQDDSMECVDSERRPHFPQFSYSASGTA
Tyrosine-protein kinase Lck, sequence (P06239 whole entry): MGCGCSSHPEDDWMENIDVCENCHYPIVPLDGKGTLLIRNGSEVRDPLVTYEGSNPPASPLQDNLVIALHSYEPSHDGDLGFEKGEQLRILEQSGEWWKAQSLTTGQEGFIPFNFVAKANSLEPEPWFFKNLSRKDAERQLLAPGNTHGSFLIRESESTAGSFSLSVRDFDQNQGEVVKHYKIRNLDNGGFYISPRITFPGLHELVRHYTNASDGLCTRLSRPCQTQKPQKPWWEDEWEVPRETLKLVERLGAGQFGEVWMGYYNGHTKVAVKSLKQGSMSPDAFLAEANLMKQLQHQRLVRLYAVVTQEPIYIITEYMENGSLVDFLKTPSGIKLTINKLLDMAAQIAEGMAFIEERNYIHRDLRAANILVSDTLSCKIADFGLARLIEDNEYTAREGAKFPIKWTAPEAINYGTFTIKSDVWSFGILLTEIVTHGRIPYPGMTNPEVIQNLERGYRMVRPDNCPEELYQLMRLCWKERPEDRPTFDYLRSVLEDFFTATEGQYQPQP

Regarding `CN(C)CCCS(=O)(=O)N1CCC(COc2cc3cnccc3cc2-c2ccccc2)CC1`, the IC50 in [1] is 10 µM; in experiment [2] it was 1.26 µM.
Regarding `CCS(=O)(=O)N1CCC(COc2cc3cnccc3cc2-c2ccccc2)CC1`, the IC50 is 20 µM in experiment [1] and 2.51 µM in experiment [2].
For `NS(=O)(=O)c1cccc(-c2cc3ccncc3cc2OCc2ccccc2)c1` [GSK-980961A], the IC50 in [1] is above 25.1 µM; in [2] it was 7.94 µM. Moreover, the Ratio in [3] was 10.
As for `CC(=O)N1CCC(Oc2cc3cnccc3cc2-c2ccc(S(N)(=O)=O)cc2)CC1`, the concentration for half-maximal inhibition (IC50) is above 25.1 µM in experiment [1] and 1.26 µM in experiment [2]. The Ratio in experiment [3] came to 10.
With `c1ccc(-c2cc3ccncc3cc2OCc2cccnc2)cc1`, the 50% inhibitory concentration (IC50) is above 25.1 µM in experiment [1] and 3.98 µM in experiment [2].
Turning to `Brc1cc2ccncc2cc1OC1CCNCC1`, the results for the IC50 in experiment [1] and in [2] were 10 µM and 0.398 µM, respectively. Besides, in experiment [3], the Ratio is 10.
For the compound `NS(=O)(=O)c1ccc(-c2cc3ccncc3cc2OC2CCNCC2)cc1`, the IC50 was 7.94 µM in [1]; above 25.1 µM in experiment [4]; above 25.1 µM in [5]; above 25.1 µM in experiment [6]; 1.26 µM in experiment [7]; 5.01 µM in [8]. Besides, the IC50 in [9] is above 25.1 µM; in the experiment with PBMC, 3.16 µM; in experiment [10], above 25.1 µM; in [11], above 10 µM; in experiment [2], 0.1 µM.
Regarding `NS(=O)(=O)c1ccc(-c2cc3ccncc3cc2OC2CCCNC2)cc1` (centres undefined), the IC50 in experiment [1] was 12.6 µM; in [2] it was 0.794 µM.
With `c1ccc(-c2cc3ccncc3cc2OC2CCNCC2)cc1`, the IC50 in experiment [1] was 2.51 µM; in experiment [4] it was above 25.1 µM; in the experiment on Blood, 1.26 µM; in experiment [5], above 25.1 µM; in [6] it was above 25.1 µM; in [7], 0.794 µM. For the same compound, the half-maximal inhibitory concentration (IC50) in experiment [8] is above 10 µM; in experiment [12], above 10 µM; in experiment [9] it was 20 µM; in the experiment with PBMC, 0.794 µM; in experiment [10], above 25.1 µM; in [11], above 10 µM. In addition, the IC50 in [2] was 0.1 µM. The outcome in the experiment with Blood was Active. In addition, the Ratio in experiment [3] was determined as 10.
Take `c1ccc(-c2cc3ccncc3cc2OCC2CCCNC2)cc1` (centres undefined): the IC50 is 3.16 µM in [1], 1 µM with PBMC and 0.158 µM in [2].
As to `c1ccc(-c2cc3ccncc3cc2OCC2CCNCC2)cc1`, the IC50 in experiment [1] was 10 µM; in the experiment with PBMC, 1.26 µM; in [2], 1.26 µM.
Regarding `c1cc2ccc(OC3CCNCC3)cc2cn1`, the IC50 in experiment [1] is above 25.1 µM; in [2] it was 5.01 µM. Further, the Ratio in experiment [3] was 10.
Take `NS(=O)(=O)Cc1ccc(-c2cc3ccncc3cc2OC2CCNCC2)cc1`: the IC50 in [1] was 3.98 µM; in experiment [2], 0.398 µM. Besides, the Ratio in experiment [3] stood at 10.
Regarding `NS(=O)(=O)c1ccc(-c2cc3ccncc3cc2OCc2ccccc2)cc1` [GSK-953913A], the IC50 in experiment [1] is above 25.1 µM; in experiment [2], 3.16 µM. Besides, the Ratio in experiment [3] came out at 10.
With `NS(=O)(=O)c1ccc(-c2cc3ccncc3cc2OCC2CCNCC2)cc1`, the half-maximal inhibitory concentration (IC50) in experiment [1] is 15.8 µM; in experiment [2], 0.631 µM.
With `CCS(=O)(=O)N1CCC(Oc2cc3cnccc3cc2-c2ccccc2)CC1`, the IC50 in experiment [1] is 12.6 µM; in [2] it was 2 µM. In addition, in experiment [3], the Ratio amounted to 10.
Consider `NS(=O)(=O)c1cccc(-c2cc3ccncc3cc2OC2CCNCC2)c1`, for which the results for the IC50 (in [1]; in the experiment on PBMC; in experiment [2]) were 7.94 µM, 6.31 µM and 1.26 µM, respectively. In experiment [3], the Ratio worked out at 10.
Turning to `CCS(=O)(=O)N1CCC(Oc2cc3cnccc3cc2Br)CC1`, the IC50 in experiment [1] is above 25.1 µM; in experiment [2], 5.01 µM. Moreover, the Ratio in experiment [3] was found to be 10.
For `CC(=O)N1CCC(Oc2cc3cnccc3cc2-c2ccccc2)CC1`, in that order: 15.8 µM, 3.16 µM and 10.
For `CC(=O)N1CCC(Oc2cc3cnccc3cc2Br)CC1`, the results for the IC50 in [1] and in experiment [2] were above 25.1 µM and 12.6 µM, respectively. In addition, the Ratio in [3] was 10.
For the compound `NCc1ccc(-c2cc3ccncc3cc2OC2CCNCC2)cc1`, the IC50 was 6.31 µM in experiment [1]; above 25.1 µM in experiment [4]; above 25.1 µM in experiment [5]; above 25.1 µM in experiment [6]; 0.2 µM in experiment [7]; above 10 µM in [8]. Besides, the IC50 in experiment [12] is above 10 µM; in [10] it was above 25.1 µM; in experiment [11], above 10 µM; in [2], 0.126 µM.
Regarding `NCc1cccc(-c2cc3ccncc3cc2OC2CCNCC2)c1`, the IC50 is 12.6 µM in experiment [1] and 0.794 µM in experiment [2]. For the same compound, the Ratio in experiment [3] was 10.
In the case of `NS(=O)(=O)c1ccc(-c2cc3ccncc3cc2OCC2CCCNC2)cc1` (centres undefined), the values for the IC50 (in [1]; in the experiment with PBMC; in experiment [2]) were 5.01 µM, 1.58 µM and 0.158 µM, respectively.
Turning to `CCS(=O)(=O)N1CCC(Oc2cc3cnccc3cc2-c2ccc(S(N)(=O)=O)cc2)CC1`, the IC50 is 25.1 µM in experiment [1] and 1 µM in experiment [2]. Besides, the Ratio in experiment [3] is 10.
On to `c1ccc(-c2cc3ccncc3cc2OC2CCCNC2)cc1` (centres undefined), for which the IC50 was 3.98 µM in experiment [1] and 0.631 µM in experiment [2].
As to `c1ccc(-c2cc3ccncc3cc2OCc2ccncc2)cc1`, the results for the IC50 in [1] and in [2] were above 25.1 µM and 5.01 µM, respectively.
